Laboratory results reported in ChEMBL document CHEMBL2016441, “Discovery and structural development of small molecules that enhance transport activity of bile salt export pump mutant associated with progressive familial intrahepatic cholestasis type 2” (Bioorg Med Chem, 2012).

Experiments:
Bile salt export pump [1] = molecular target: T1, Bile salt export pump (Homo sapiens, UniProt O95342, E297G); assay: (§1) Restoration of human BSEP E297G mutant trafficking to cell membrane in MDCK2 cells co-expressing NTCP assessed as increase in [3H]taurocholate transport measuring apparent efflux clearance across the apical membrane at 1 mM preincubated for 24 hrs prior incubation with [3H]taurocholate measured after 2 hrs by transcellular transport assay relative to control; type: cell-based; details: mdck2, 2 h, 1000 µM
Method in brief: (§2)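 MDCK II cells grown 2 days on Transwell inserts, then infected with E297G BSEP or GFP adenovirus (50 MOI). Compounds added 24 h later for 24 h. [3H]TC added basally. PS_apical is the steady-state transcellular rate over 2 h divided by the cellular [3H]TC concentration at 2 h. Mean ± SE of triplicates.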

Bile salt export pump [2] = molecular target: T1, Bile salt export pump; assay: Restoration of human BSEP E297G mutant trafficking to cell membrane in MDCK2 cells co-expressing NTCP assessed as accumulation of [3H]taurocholate at 10 uM preincubated for 24 hrs prior incubation with [3H]taurocholate measured after 2 hrs by liquid scintillation counting; type: cell membranes; details: mdck2, 2 h
Method in brief: (§3)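 Human WT or E297G BSEP delivered by recombinant adenovirus (50 MOI) into MDCK II cells on 24-well plates, 1 day after seeding. GFP adenovirus serves as control. Compounds added 24 h post-infection for 24 h. Cells washed with Krebs–Henseleit buffer pH 7.4, then incubated with [3H]TC for 2 h and washed with ice-cold buffer. Lysed in 2 N HCl, neutralized with NaOH, counted by scintillation. Read-out is the BSEP/GFP accumulation ratio.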

Bile salt export pump [3] = molecular target: T1, Bile salt export pump; assay: Restoration of human BSEP E297G mutant trafficking to cell membrane in MDCK2 cells co-expressing NTCP assessed as decrease in [3H]taurocholate accumulation preincubated for 24 hrs prior incubation with [3H]taurocholate measured after 2 hrs by liquid scintillation counting; type: cell membranes; details: mdck2, 2 h; method in brief: as §3
Bile salt export pump [4] = molecular target: T1, Bile salt export pump; assay: as §1, with “10 uM” for “1 mM”; type: cell-based; details: mdck2, 2 h; method in brief: as §2
Bile salt export pump [5] = molecular target: T1, Bile salt export pump; assay: Restoration of human BSEP E297G mutant trafficking to cell membrane in MDCK2 cells co-expressing NTCP assessed as accumulation of [3H]taurocholate at 100 uM preincubated for 24 hrs prior incubation with [3H]taurocholate measured after 2 hrs by liquid scintillation counting; type: cell membranes; details: mdck2, 2 h
Bile salt export pump [6] = molecular target: Bile salt export pump (Homo sapiens, UniProt O95342); assay: Restoration of wild type human BSEP trafficking to cell membrane in MDCK2 cells co-expressing NTCP assessed as decrease in [3H]taurocholate accumulation at 10 to 100 uM preincubated for 24 hrs prior incubation with [3H]taurocholate measured after 2 hrs by liquid scintillation counting; type: cell membranes; details: mdck2, 2 h; method in brief: as §3
Chain of Bile salt export pump (Homo sapiens, UniProt O95342) (O95342 whole entry): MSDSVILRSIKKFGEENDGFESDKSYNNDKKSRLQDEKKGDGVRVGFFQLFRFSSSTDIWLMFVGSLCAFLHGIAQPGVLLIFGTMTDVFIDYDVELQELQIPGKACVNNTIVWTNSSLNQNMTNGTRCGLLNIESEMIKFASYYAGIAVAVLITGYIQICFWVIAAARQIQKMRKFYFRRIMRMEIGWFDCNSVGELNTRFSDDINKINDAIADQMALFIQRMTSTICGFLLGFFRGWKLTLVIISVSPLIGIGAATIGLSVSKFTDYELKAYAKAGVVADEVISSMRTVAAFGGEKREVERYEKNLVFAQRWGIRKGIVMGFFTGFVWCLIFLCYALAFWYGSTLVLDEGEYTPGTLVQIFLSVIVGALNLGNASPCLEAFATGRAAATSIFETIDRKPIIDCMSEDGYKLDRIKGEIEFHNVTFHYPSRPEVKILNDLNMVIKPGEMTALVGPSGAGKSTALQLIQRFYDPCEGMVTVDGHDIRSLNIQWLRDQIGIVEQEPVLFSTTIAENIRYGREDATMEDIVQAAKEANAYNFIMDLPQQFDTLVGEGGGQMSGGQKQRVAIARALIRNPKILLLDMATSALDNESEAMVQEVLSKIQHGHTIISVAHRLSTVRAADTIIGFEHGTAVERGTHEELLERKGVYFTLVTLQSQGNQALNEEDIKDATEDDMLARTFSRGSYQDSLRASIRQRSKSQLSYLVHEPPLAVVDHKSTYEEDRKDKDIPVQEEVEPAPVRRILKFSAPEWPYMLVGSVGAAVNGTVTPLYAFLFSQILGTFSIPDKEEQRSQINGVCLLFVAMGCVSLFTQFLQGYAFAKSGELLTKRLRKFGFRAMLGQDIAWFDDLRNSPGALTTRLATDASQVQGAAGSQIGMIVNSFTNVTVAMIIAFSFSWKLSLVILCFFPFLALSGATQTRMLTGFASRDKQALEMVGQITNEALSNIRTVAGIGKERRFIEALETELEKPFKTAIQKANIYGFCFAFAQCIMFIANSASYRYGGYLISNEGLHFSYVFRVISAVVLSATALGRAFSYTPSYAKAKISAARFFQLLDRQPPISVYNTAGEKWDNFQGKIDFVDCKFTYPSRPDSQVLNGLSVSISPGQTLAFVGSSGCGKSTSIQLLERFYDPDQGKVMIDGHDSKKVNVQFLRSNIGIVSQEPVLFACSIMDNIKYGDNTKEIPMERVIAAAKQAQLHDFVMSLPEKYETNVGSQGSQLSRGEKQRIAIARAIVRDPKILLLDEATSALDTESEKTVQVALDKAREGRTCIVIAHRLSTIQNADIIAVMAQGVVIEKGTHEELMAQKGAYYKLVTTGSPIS

T1 sequence (O95342 whole entry E297G): as the sequence (O95342 whole entry) above, with E297G counted along it

O=C(O)CCCc1ccccc1
fold change (FC) (Bile salt export pump [1]): 3

CCCCN(C(=O)c1ccc(OCc2c(-c3c(Cl)cccc3Cl)noc2C(C)C)cc1Cl)c1cccc(C(=O)O)c1
Activity (Bile salt export pump [2]): 49%

CC(C)c1onc(-c2c(Cl)cccc2Cl)c1COc1ccc(C(=O)N(c2cccc(C(=O)O)c2)c2cccc3ccccc23)c(Cl)c1
Activity (Bile salt export pump [2]): 59%

CC(C)c1onc(-c2c(Cl)cccc2Cl)c1COc1ccc(C(=O)N(c2cccc(C(=O)O)c2)c2ccc3ccccc3c2)c(Cl)c1
Activity (Bile salt export pump [2]): 70%

CC(C)c1onc(-c2ccccc2)c1COc1ccc(C(=O)N(Cc2ccccc2)c2cccc(C(=O)O)c2)c(Cl)c1
Activity (Bile salt export pump [2]): 64%

CC(C)c1onc(-c2c(Cl)cccc2Cl)c1COc1ccc(C(=O)N(Cc2ccccc2)c2cccc(C(=O)O)c2)cc1
Activity (Bile salt export pump [2]): 85%

Cc1cccc(C)c1-c1noc(C(C)C)c1COc1ccc(C(=O)N(Cc2ccccc2)c2cccc(C(=O)O)c2)c(Cl)c1
Activity (Bile salt export pump [2]): 93%

CC(C)c1onc(-c2c(Cl)cccc2Cl)c1COc1ccc(C(=O)N(Cc2ccccc2)c2ccccc2C(=O)O)c(Cl)c1
Activity (Bile salt export pump [2]): 80%

CC(C)c1onc(-c2c(Cl)cccc2Cl)c1COc1ccc(C(=O)N(Cc2ccccc2)c2ccc(C(=O)O)cc2)c(Cl)c1
Activity (Bile salt export pump [2]): 35%

COC(=O)c1cccc(N(Cc2ccccc2)C(=O)c2ccc(OCc3c(-c4c(Cl)cccc4Cl)noc3C(C)C)cc2Cl)c1
Activity (Bile salt export pump [2]): 93%

CC(C)c1onc(-c2c(Cl)cccc2Cl)c1COc1ccc(/C=C/c2cccc(C(=O)O)c2)c(Cl)c1
Activity (Bile salt export pump [3]): Dose-dependent effect | Activity (Bile salt export pump [2]): 33%

CC(C)c1onc(-c2c(Cl)cccc2Cl)c1COc1ccc(C(=O)Nc2cccc(C(=O)O)c2)c(Cl)c1
Activity (Bile salt export pump [2]): 111%

CC(C)c1onc(-c2c(Cl)cccc2Cl)c1COc1ccc(C(=O)N(Cc2ccccc2)c2cccc(C(=O)O)c2)c(Cl)c1
fold change (FC) (Bile salt export pump [4]): 7 | Activity (Bile salt export pump [3]): Dose-dependent effect | Activity (Bile salt export pump [2]): 31%

CC(C)c1onc(-c2c(Cl)cccc2Cl)c1COc1ccc(C(=O)N(CCc2ccccc2)c2cccc(C(=O)O)c2)c(Cl)c1
Activity (Bile salt export pump [2]): 53%

CC(C)c1onc(-c2c(Cl)cccc2Cl)c1COc1ccc(C(=O)N(C)c2cccc(C(=O)O)c2)c(Cl)c1
Activity (Bile salt export pump [2]): 66%

C[C@H](CCC(=O)O)[C@H]1CC[C@H]2[C@@H]3[C@H](O)C[C@@H]4C[C@H](O)CC[C@]4(C)[C@H]3CC[C@]12C [CHENODIOL]
Activity (Bile salt export pump [2]): 50% | Activity (Bile salt export pump [5]): 46%

C[C@H](CCC(=O)O)[C@H]1CC[C@H]2[C@@H]3[C@H](O)C[C@@H]4C[C@H](O)CC[C@]4(C)[C@H]3C[C@H](O)[C@]12C [CHOLIC ACID]
Activity (Bile salt export pump [2]): 73% | Activity (Bile salt export pump [5]): 40% | Activity (Bile salt export pump [6]): Active

C[C@H](CCC(=O)O)[C@H]1CC[C@H]2[C@@H]3CC[C@@H]4C[C@H](O)CC[C@]4(C)[C@H]3C[C@H](O)[C@]12C [DEOXYCHOLIC ACID]
Activity (Bile salt export pump [5]): 65%

C[C@H](CCC(=O)NCC(=O)O)[C@H]1CC[C@H]2[C@@H]3[C@H](O)C[C@@H]4C[C@H](O)CC[C@]4(C)[C@H]3C[C@H](O)[C@]12C [GLYCOCHOLIC ACID]
Activity (Bile salt export pump [5]): 108%

C[C@H](CCC(=O)O)[C@H]1CC[C@H]2[C@@H]3[C@@H](O)C[C@@H]4C[C@H](O)CC[C@]4(C)[C@H]3CC[C@]12C [URSODIOL]
Activity (Bile salt export pump [2]): 76% | Activity (Bile salt export pump [5]): 43%
